Assay [1] can be described thus: S. cerevisiae growth inhibition in permissive medium (OD615), pilot counter-assay for S. cerevisiae lifespan shortening project, permissive growth control (AID 705). The conditions noted are these: OD615, 24 h, at 10 µM, active compounds read high. The gist of the method: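 Timing: 24 h exposure, 30 °C / Material: Saccharomyces cerevisiae strain carrying genetically modified DeaD replicative-lifespan system / Signal: OD at 615 nm / Compound: 10 µM single dose, 0.25% DMSO / Medium: SC raffinose/galactose permissive medium / Evaluation: reduction in yeast growth (OD615)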

Assay [2] can be described thus: S. cerevisiae growth inhibition in restrictive medium, OD615, pilot screen, restrictive growth control, yeast lifespan reduction project (AID 706;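 active = growth inhibition above a set limit, 3 SD over mean compound inhibition, in both replicates, cut at about 43% in these data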;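 note: modified DeaD lifespan yeast strain shifted to restrictive glucose medium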). As to conditions: OD615, 48 h, at 10 µM, active compounds read high. The gist of the method:
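System: Engineered S. cerevisiae DeaD strain | Detection: OD615 | Buffer or medium: CSMM-D glucose medium | Doses: 10 µM compound, 0.25% DMSO | Timing: 4 h pre-growth plus 48 h compound exposure, 30 °C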

Assay [3] in a line: doxorubicin toxicity protection in MRP-1 cells – H69AR cells, CellTiter-Glo, duplicate, MRP-1 activator project, pilot screen (AID 807;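 active = viability increase at or above a cutoff of the median across tested compounds plus 3 SD, cut at about 8.5% in these data, passing the limit was not always enough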;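 note: compound pretreatment 18-22 h then 72 h combined with doxorubicin; 0% = doxorubicin alone and 100% = vehicle without doxorubicin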). As to conditions: H69AR viability with doxorubicin, CellTiter-Glo luminescence; at 10 µM; active compounds read high.
The nature of assay [4]: viability of HCT116 without oncogenic beta-catenin – human colon tumor cells, pilot screen (AID 823;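 active = cell viability at or below a set limit in both duplicate runs, the limit being the all-compound median minus 4 SD, cut at about 23% in these data, passing the limit was not always enough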;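 note: 0% = wells killed by 20 µM Hyamine and 100% = untreated DMSO cell wells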). The conditions noted are these: HCT116 beta-catenin knockout viability, CellTiter-Glo, 60 h; at 10 µM; active compounds read low.
A short description of assay [5]: viability of PTEN-null HCT116 cells – cell-based, HCT116 clonal line, CellTiter-Glo, pilot screen (AID 824;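 active = viability at or below 27.92% in each of two runs, the all-compound median minus 4 SD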;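 note: 0% = 20 µM Hyamine control and 100% = vehicle cell control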). As to conditions: HCT116 PTEN-deleted viability, 60 h, at 10 µM, active compounds read low.
A short description of assay [6]: RAM pathway blockade in budding yeast – dse1pr::URA3 reporter, 5-FOA selection, pilot screen (AID 869;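 active = inhibition over a set limit, the all-compound mean plus 3 SD, in both replicate runs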;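 note: 0% = DMSO wells with no growth and 100% = 10 µM 1-NA-PP1 with full growth; RAM network block rescues cells from 5-FOA so hits raise OD615 growth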). The conditions noted are these: S. cerevisiae dse1pr::URA3 5-FOA growth, OD615, 2 d; at 10 µM; active compounds read high; strain carries analog-sensitive mutant Cbk1 kinase.
The nature of assay [7]: RAM signaling pathway blockade in yeast – S. cerevisiae, Pdr1DBD-CYC8 efflux-inhibited sensitized strain, primary screen (AID 1298;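 active = RAM network inhibition above 8.4% in each of two replicates, 3 SD over the compound average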;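 note: 0% = DMSO untreated cells without growth and 100% = 10 µM 1-NA-PP1 full growth; higher means more yeast growth rescued from 5-FOA killing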). As to conditions: S. cerevisiae cbk1-as DSE1-URA3 strain, 5-FOA growth OD615, 2 d; at 50 µM; active compounds read high.

Unmarked numbers belong to inactive results. Inconclusive results are not listed. Active and inactive are the calls of the source.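 Rule for the calls, unless noted: active = growth inhibition above 25% in both replicates, a cutoff set 3 SD above the mean; inconclusive = above 25% in only one replicate; inactive = the rest.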

In the case of `CC1(C)Nc2ccccc2N(CC(=O)N2CCCCC2)C1=O`, the growth inhibition in assay [1] is 0.325%; in assay [2], -1.38%. In assay [3], the viability increase was -0.05%. Moreover, the results for the viability in assay [4] and in assay [5] were 107% and 103%, respectively. Moreover, in assay [6], the inhibition was -0.16%. Further, the RAM network inhibition in assay [7] was 0.97%.

`CCOc1ccc(C(=O)Nc2c3c(nn2-c2ccc(C)cc2)CS(=O)C3)cc1OCC` (configuration not stated): the growth inhibition was 2.17% in assay [1] and -3.32% in assay [2]. The viability increase in assay [3] was -1.84%. The viability in assay [4] is 97.6%; in assay [5] it was 104%. In assay [6], the inhibition is 2.23%. The RAM network inhibition in assay [7] is 8.77%.

For the compound `Cc1ccc(-c2c(C(=O)N3CCOCC3)oc(=O)c3ccccc23)cc1`, the growth inhibition in assay [1] is -9.96%; in assay [2] it was -6.92%. Besides, the viability increase in assay [3] is -0.03%. The figures for the viability in assay [4] and in assay [5] were 95.6% and 103%, respectively. Further, the inhibition in assay [6] was 1.33%. Besides, in assay [7], the RAM network inhibition is 1.2%.

Turning to `COc1ccc(N2CCN(CCNC(=O)c3ccc(NC(=O)C4CCCO4)cc3)CC2)cc1` (configuration not stated), the growth inhibition in assay [1] is -14%; in assay [2], -9.71%. Besides, the viability increase in assay [3] was -1.61%. For the same compound, the viability in assay [4] was 99.8%. Further, in assay [6], the inhibition is 1.68%. Besides, the RAM network inhibition in assay [7] was 7.42%.

With `COC(=O)c1ccc(NC(=O)c2cnc3scc(C)n3c2=O)cc1`, the figures for the growth inhibition in assay [1] and in assay [2] were -9.29% and -13.3%, respectively. The viability increase in assay [3] was 1.67%. In addition, the viability in assay [4] is 101%; in assay [5], 95.8%. Moreover, in assay [6], the inhibition is 0.345%. In assay [7], the RAM network inhibition was 2.36%.

For `COc1ccccc1N(CC(=O)Nc1ccccc1C(=O)NC(C)C)S(C)(=O)=O`, the figures for the growth inhibition in assay [1] and in assay [2] were -3.27% and -16.6%, respectively. The viability increase in assay [3] was -0.99%. Further, the values for the viability in assay [4] and in assay [5] were 86.6% and 77%, respectively. In addition, in assay [6], the inhibition is 1.95%. For the same compound, the RAM network inhibition in assay [7] is -0.28%.

On to `CCN1CCN(Cc2nc3c(c(=O)n(C)c(=O)n3C)n2CCCc2ccccc2)CC1`, for which the growth inhibition in assay [1] is -5.05%; in assay [2] it was -8.71%. In addition, the viability increase in assay [3] is -4.04%. Further, the viability in assay [4] was 91%. Further, the inhibition in assay [6] is 0.665%. Moreover, in assay [7], the RAM network inhibition is 7.54%.

`O=C(Nc1ccc(Cl)cn1)c1cccc(F)c1`: the growth inhibition in assay [1] is -8.65%; in assay [2], 3.83%. Also, the viability increase in assay [3] is -5.84%. For the same compound, the results for the viability in assay [4] and in assay [5] were 37% and 33.9%, respectively. Besides, in assay [6], the inhibition is 0.27%. Moreover, the RAM network inhibition in assay [7] is 1.17%.

With `COc1cccc(C2NC(=O)NC(C)=C2C(=O)Nc2cc(OC)ccc2OC)c1` (configuration not stated), the growth inhibition in assay [1] is -7.14%; in assay [2], 0.605%. Moreover, the viability increase in assay [3] is -0.51%. For the same compound, the viability is 95.2% in assay [4] and 94.9% in assay [5]. The inhibition in assay [6] is 1.15%. Moreover, the RAM network inhibition in assay [7] was 5.92%.

As for `COc1cc2c(C(=O)NCc3ccccn3)cn(C)c(=O)c2cc1OC`, the growth inhibition was -8.38% in assay [1] and -2.63% in assay [2]. For the same compound, the viability increase in assay [3] was -1.1%. Besides, the viability in assay [4] was 102%; in assay [5], 95.3%. Besides, in assay [6], the inhibition was 1.86%. For the same compound, the RAM network inhibition in assay [7] is 1.07%.

As to `C=C(C)CC1N(c2cccc(OC)c2)C(=O)C2C(C(=O)O)C3C=CC21O3` (configuration not stated), the results for the growth inhibition in assay [1] and in assay [2] were -5.17% and 4.84%, respectively. Besides, the viability increase in assay [3] is -1.04%. For the same compound, the results for the viability in assay [4] and in assay [5] were 103% and 95.3%, respectively. For the same compound, the inhibition in assay [6] is -0.415%. The RAM network inhibition in assay [7] is 5.36%.

For the compound `Oc1c(C(c2cccs2)N2CCN(c3ccccc3)CC2)sc2ncnn12` (configuration not stated), the growth inhibition is -13.2% in assay [1] and -5.4% in assay [2]. Further, the viability increase in assay [3] was 12.3% (active). In addition, the figures for the viability in assay [4] and in assay [5] were 90.9% and 89.5%, respectively. For the same compound, the inhibition in assay [6] was 1.53%. For the same compound, the RAM network inhibition in assay [7] was 1.45%.

Consider `O=C(CNC(=O)Cn1ccc2ccccc2c1=O)NCCCN1CCCCCC1`, for which the growth inhibition was -7.25% in assay [1] and -1.09% in assay [2]. Further, the viability increase in assay [3] was -2.48%. The viability in assay [4] was 91.2%. In addition, in assay [6], the inhibition is -0.25%. Moreover, the RAM network inhibition in assay [7] was 4.42%.

Take `CCN(CC)c1ccc(NC(=O)c2ccc(NC(=O)C3CCCO3)cc2)c(C)c1` (configuration not stated): the figures for the growth inhibition in assay [1] and in assay [2] were -6.83% and 3.42%, respectively. The viability increase in assay [3] is 1.38%. Moreover, in assay [4], the viability was 94.8%. Moreover, in assay [6], the inhibition was 0.965%. The RAM network inhibition in assay [7] was 6.65%.

Turning to `C=CCn1c(CCNC(=O)C(C)(C)C)nc2ccccc21`, the growth inhibition in assay [1] is -10.5%; in assay [2], 3.93%. For the same compound, the viability increase in assay [3] was -1.82%. For the same compound, the viability in assay [4] was 103%. Besides, in assay [6], the inhibition is 1.94%. The RAM network inhibition in assay [7] is 3.12%.

Regarding `CC(=O)c1c(C)n(-c2ccc(N(C)C)cc2)c2ccc(OCC(N)=O)cc12`, the results for the growth inhibition in assay [1] and in assay [2] were -8.79% and -6.18%, respectively. In addition, the viability increase in assay [3] was -4.87%. In addition, the viability in assay [4] was 84.8%. The inhibition in assay [6] was 2.3%. In addition, the RAM network inhibition in assay [7] was 6.29%.

Turning to `CSc1nc2c(c(=O)n1-c1ccccc1)SCC2`, the growth inhibition was -15.9% in assay [1] and -8.25% in assay [2]. Further, the viability increase in assay [3] is -2.76%. Moreover, the viability in assay [4] was 98.3%. The inhibition in assay [6] is 0.775%. In addition, in assay [7], the RAM network inhibition was 0.21%.

For `NC1=C(c2ccc(F)cc2)C(=O)CS1`, the growth inhibition in assay [1] is -17.2%; in assay [2] it was 4.04%. The viability increase in assay [3] is -1.22%. Besides, the viability in assay [4] was 91.1%. Further, the inhibition in assay [6] is 1.85%. In assay [7], the RAM network inhibition is 5.83%.

Take `Cc1c(NC(=O)CCC2CCCCC2)c(=O)n(-c2ccccc2)n1C`: the growth inhibition in assay [1] is 5.74%; in assay [2], 3.62%. In addition, the viability increase in assay [3] was -0.39%. Also, the viability in assay [4] was 99.4%. Also, the inhibition in assay [6] is 0.965%. For the same compound, the RAM network inhibition in assay [7] was 3.28%.

For the compound `O=C(CNC(=O)Cn1ccc2ccccc2c1=O)NCCCN1CCN(c2cccc(Cl)c2)CC1`, the growth inhibition in assay [1] is -15.3%; in assay [2], -5.33%. Also, the viability increase in assay [3] was -5.42%. Further, in assay [4], the viability was 57.3%. The inhibition in assay [6] was 1.63%. Also, in assay [7], the RAM network inhibition is 2.03%.

Regarding `O=C(O)CCCC(=O)N1CCN(c2cccc(Cl)c2)CC1`, the growth inhibition was -2.97% in assay [1] and -1.71% in assay [2]. Further, in assay [3], the viability increase is -1.22%. The viability was 95.2% in assay [4] and 86.2% in assay [5]. For the same compound, the inhibition in assay [6] is 2.33%. The RAM network inhibition in assay [7] was 4.6%.

`Cc1cc(NS(=O)(=O)c2ccc(NC(=O)CCCC(=O)O)cc2)nc(C)n1`: the values for the growth inhibition in assay [1] and in assay [2] were -5.33% and -3.05%, respectively. For the same compound, the viability increase in assay [3] was -1.07%. Besides, the results for the viability in assay [4] and in assay [5] were 102% and 92.2%, respectively. In addition, the inhibition in assay [6] is -0.135%. The RAM network inhibition in assay [7] is 3.87%.

With `O=C(Nc1nccs1)C1CCCN(S(=O)(=O)c2cccc3cccnc23)C1` (configuration not stated), the growth inhibition in assay [1] is -3.46%; in assay [2] it was 11.8%. Moreover, the viability increase in assay [3] is -1.85%. Also, the viability in assay [4] was 71.2%; in assay [5], 68.6%. The inhibition in assay [6] was 1.6%. The RAM network inhibition in assay [7] is 4.95%.

For the compound `CC1(C)Cc2nc(-c3ccccc3)n3cnnc3c2CO1`, the growth inhibition in assay [1] was -8.06%; in assay [2], -4.3%. Besides, in assay [3], the viability increase is -1.77%. Further, the viability in assay [4] is 102%. The inhibition in assay [6] is 0.36%. Moreover, the RAM network inhibition in assay [7] was 4.42%.

(Values after PubChem BioAssay.)
